For assay [1], the target named is T1, Tyrosine-protein phosphatase non-receptor type 1 (Homo sapiens, UniProt P18031).
T1 sequence (P18031 whole entry): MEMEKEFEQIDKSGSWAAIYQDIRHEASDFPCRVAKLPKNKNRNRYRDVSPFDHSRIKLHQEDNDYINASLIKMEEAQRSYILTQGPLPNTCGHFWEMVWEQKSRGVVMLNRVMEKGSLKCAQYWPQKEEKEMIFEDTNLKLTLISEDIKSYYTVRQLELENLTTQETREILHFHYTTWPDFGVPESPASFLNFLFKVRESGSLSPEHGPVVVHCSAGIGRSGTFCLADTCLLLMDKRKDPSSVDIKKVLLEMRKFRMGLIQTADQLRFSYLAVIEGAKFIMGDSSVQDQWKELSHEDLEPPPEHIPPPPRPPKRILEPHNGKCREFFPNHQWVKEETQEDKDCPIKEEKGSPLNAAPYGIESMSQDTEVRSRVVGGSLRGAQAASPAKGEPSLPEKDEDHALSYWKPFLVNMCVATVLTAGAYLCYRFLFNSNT
Nature of the assay: Binding affinity to recombinant human PTP1B measured by Surface plasmon resonance assay. On the technique in general: Surface plasmon resonance follows binding to a sensor surface in real time, without labels.

In another assay the test system is Mus musculus. Nature of the assay: Antidiabetic activity in diabetic db/db C57BL/K mouse assessed as decrease in blood glucose at 0.5 umol/kg, sc qd for 7 days measured at 1 hr post-last drug dosing by blood glucose meter analysis. In kind it is functional. The following applies: 168 h, time 7 day. In outline: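 Diabetic db/db mice received a daily s.c. dose (0.5 or 2 μmol/kg) or vehicle for one week. Blood glucose was compared at baseline and at 1 week, and the value is the percent decrease of blood glucose. Liraglutide was the positive control.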

For assay [2], the target named is T2, Tyrosine-protein phosphatase non-receptor type 1 (Homo sapiens) (UniProt P18031).
T2 sequence (whole entry): T1 sequence (P18031 whole entry)
Nature of the assay: Binding affinity to recombinant human PTP1B assessed as off-rate constant, Koff measured by Surface plasmon resonance assay.

Assay [3] has as its target T2, Tyrosine-protein phosphatase non-receptor type 1 (Homo sapiens). Description: Inhibition of PTP1B in human insulin resistant HepG2 cells assessed as induction of 2-NBDG uptake incubated with compound for 24 hrs followed by treatment with insulin for 30 mins and later incubated with 2-NBDG for 30 mins by fluorimetric method. In kind it is cell-based. The following applies: dose 0.1-10 µM, time 25.0 hrs. Put shortly: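 HepG2 cells were made insulin-resistant with palmitic acid, then treated 24 h with test agents at several concentrations. Vehicle was equal-volume DMSO. Mean ± SD, n = 4, compared with vehicle.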

For assay [4] the target is unchanged. Nature of the assay: Binding affinity to recombinant human PTP1B assessed as on-rate constant, Kon measured by Surface plasmon resonance assay.
The target in assay [5] is T1, Tyrosine-protein phosphatase non-receptor type 1. Description: Inhibition of recombinant N-terminal His-tagged human PTP1B (E2 to N321) expressed in Escherichia coli expression system assessed by dephosphorylation of substrate pNPP measured for 4 mins by plate reader analysis.

Peptide text beside a SMILES is read from it. * marks the point of attachment. Palmitoyl = CCCCCCCCCCCCCCCC(=O)*

Six molecules from ChEMBL document CHEMBL4706773, “Discovery of Novel PTP1B Inhibitors Derived from the BH3 Domain of Proapoptotic Bcl-2 Proteins with Antidiabetic Potency” (ACS Med Chem Lett, 2021) can be followed below.

As usually defined, the Kd is a measure of binding affinity in units of concentration. With `CCCCCCCCCCCCCCCC(=O)N[C@@H](CS)C(=O)N[C@@H](C)C(=O)N[C@H](C(=O)N[C@@H](CCC(N)=O)C(=O)N[C@@H](CC(C)C)C(=O)N[C@@H](CCCNC(=N)N)C(=O)N[C@@H](CCCNC(=N)N)C(=O)N[C@@H](Cc1ccccc1)C(=O)NCC(=O)N[C@@H](CC(=O)O)C(=O)N[C@@H](CCCCN)C(=O)N[C@@H](CC(C)C)C(=O)O)[C@@H](C)O` (Palmitoyl-CATQLRRFGDKL-OH), the Kd result in assay [1] was “Not Active”.
Still for that read-out and setting: in the case of `CCCCCCCCCCCCCCCC(=O)N[C@H](C(=O)N[C@@H](C)C(=O)N[C@@H](CCCNC(=N)N)C(=O)N[C@@H](CCCCN)C(=O)N[C@@H](CC(C)C)C(=O)N[C@@H](CCC(N)=O)C(=O)N[C@@H](CS)C(=O)N[C@H](C(=O)N[C@@H](C)C(=O)N[C@@H](CC(=O)O)C(=O)N[C@@H](CCC(N)=O)C(=O)N[C@@H](Cc1ccccc1)C(=O)O)[C@@H](C)CC)[C@@H](C)CC` (Palmitoyl-IARKLQCIADQF-OH) it was “Not Active”; in that of `CCCCCCCCCCCCCCCC(=O)N[C@@H](Cc1ccc(O)cc1)C(=O)NCC(=O)N[C@@H](CCCNC(=N)N)C(=O)N[C@@H](CCC(=O)O)C(=O)N[C@@H](CC(C)C)C(=O)N[C@@H](CCCNC(=N)N)C(=O)N[C@@H](CCCNC(=N)N)C(=O)N[C@@H](CCSC)C(=O)N[C@@H](CO)C(=O)N[C@@H](CC(=O)O)C(=O)N[C@@H](CCC(=O)O)C(=O)N[C@@H](Cc1ccccc1)C(=O)O` (Palmitoyl-YGRELRRMSDEF-OH), “Not Active”.
What is called inhibition in vivo is the percentage by which the read-out fell short of the control. Consider `CCCCCCCCCCCCCCCC(=O)N[C@@H](CCC(=O)NCCCC[C@H](NC(=O)[C@H](C)NC(=O)[C@H](C)NC(=O)[C@H](CCC(N)=O)NC(=O)CNC(=O)[C@H](CCC(=O)O)NC(=O)[C@H](CC(C)C)NC(=O)[C@H](Cc1ccc(O)cc1)NC(=O)[C@H](CO)NC(=O)[C@H](CO)NC(=O)[C@@H](NC(=O)[C@H](CC(=O)O)NC(=O)[C@H](CO)NC(=O)[C@@H](NC(=O)[C@H](Cc1ccccc1)NC(=O)[C@@H](NC(=O)CNC(=O)[C@H](CCC(=O)O)NC(=O)[C@H](C)NC(=O)[C@@H](N)Cc1cnc[nH]1)[C@@H](C)O)[C@@H](C)O)C(C)C)C(=O)N[C@@H](CCC(=O)O)C(=O)N[C@@H](Cc1ccccc1)C(=O)N[C@H](C(=O)N[C@@H](C)C(=O)N[C@@H](Cc1c[nH]c2ccccc12)C(=O)N[C@@H](CC(C)C)C(=O)N[C@H](C(=O)N[C@@H](CCCNC(=N)N)C(=O)NCC(=O)N[C@@H](CCCNC(=N)N)C(=O)NCC(=O)O)C(C)C)[C@@H](C)CC)C(=O)O` [LIRAGLUTIDE], for which the inhibition in vivo at 0.5 µmol/kg with Mus musculus came out at 72.6%.
Broadly, the IC50 is the concentration at which inhibition is half-maximal. On to H-STKKLSECLKRIGDELDSNM-OH, for which the K in assay [2] was 8.39 10^-4/s; in assay [4], 9.73 10^3/M.s. The inhibition entry in assay [3] is “Dose-dependent effect”. Further, the IC50 in assay [5] came out at 5250 nM. Further, the Kd in assay [1] (read-out: Kd) is 86.3 nM.
The corresponding values for H-WAREIGAQLRRMADDLNAQY-OH are 1.52 10^-4/s, 1.45 10^4/M.s, “Dose-dependent effect”, 6840 nM and 105 nM.
